The text below walks through data of PubChem BioAssay.

The nature of assay [1]: inhibitors of TNFa-induced NFkB p65 translocation, primary screen, imaging, HUVEC, MLSMR starter and 10KST1 sets (AID 438;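 active = inhibition above 20% together with a positive visual image hit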;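 also: compound added about 3h40 before a 20 min TNFalpha stimulation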;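 as to inhibition: signal is the nuclear over cytoplasmic p65 intensity ratio per well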). To be noted: HUVEC TNFa-induced p65 nuclear translocation; cell count: measured here: nuclei count (cytotoxicity indicator), at 2.08 µM; inhibition: at 2 µM, stronger effect = higher value, 0% TNFa-plus-vehicle, 100% no-TNFa wells.
Assay [2] can be described thus: endothelial E-selectin expression blockers – imaging, HUVEC, immunofluorescence, MLSMR starter and 10KST1 sets, primary screen (AID 487;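 active = visually confirmed hit in the image check and inhibition above 20%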;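 as to inhibition: signal is fraction of cell area covered by stained E-selectin grains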;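 as to nuclei count: 100% = median nuclei count of all wells on the same plate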). The conditions noted are these: HUVEC TNFalpha-induced E-selectin immunofluorescence imaging, at 2 µM; inhibition: stronger effect = higher value; nuclei count: measured here: cell number, toxicity.
A short description of assay [3]: Primary imaging screen for DUSP6 inhibitors that restore phospho-Erk in transfected HeLa cells, chemical complementation (AID 609).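 As to inhibition: phospho-Erk level distribution per well compared with pooled transfected vehicle control wells.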 The conditions noted are these: HeLa MKP-3 transfected, phospho-Erk imaging KS statistic, at 10 µM, cells stimulated with TPA for 15 min.
Assay [4] has as its target Dual specificity protein phosphatase 6 (Homo sapiens) (UniProt Q16828). The description is as above. To be noted: HeLa MKP-3 transfected, phospho-Erk imaging KS statistic; at 10 µM; stronger effect = higher value; cells stimulated with TPA for 15 min.
The target in assay [5] is Voltage-gated potassium channel subunit beta-2 (Rattus norvegicus) (UniProt P62483). The assay can be described thus: inhibitors of rat Kvbeta2 reductase activity – biochemical, NADPH fluorescence, primary screen (AID 622;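 active = fluorescence slope higher than the sample average by over 3 SD, cut at about -0.22 in these data, passing the limit was not always enough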;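 also: slope of raw intensity against log time taken from 70 to 1610 s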). To be noted: recombinant KvBeta, 4-cyanobenzaldehyde reduction, at 10 µM, stronger effect = higher value.
Chain of Voltage-gated potassium channel subunit beta-2 (Rattus norvegicus) (P62483 whole entry, looked up): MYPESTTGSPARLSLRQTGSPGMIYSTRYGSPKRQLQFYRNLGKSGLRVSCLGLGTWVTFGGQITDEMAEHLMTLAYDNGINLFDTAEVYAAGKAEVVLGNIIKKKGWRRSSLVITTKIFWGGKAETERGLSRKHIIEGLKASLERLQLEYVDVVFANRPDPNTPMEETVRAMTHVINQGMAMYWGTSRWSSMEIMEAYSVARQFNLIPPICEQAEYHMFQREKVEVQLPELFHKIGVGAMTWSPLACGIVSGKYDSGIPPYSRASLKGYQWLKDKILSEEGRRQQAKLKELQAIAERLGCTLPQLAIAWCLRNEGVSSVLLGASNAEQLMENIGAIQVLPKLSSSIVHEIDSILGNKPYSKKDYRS
The target is the same in assay [6]. Put plainly: enhancers of rat Kvbeta2 NADPH turnover – biochemical, NADPH fluorescence, primary screen (AID 623;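 active = NADPH fluorescence slope more negative than the mean of all samples by about 3 SD, 99.7% confidence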;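 also: fluorescence intensity change per second fitted from 20 to 320 s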). The conditions noted are these: Recombinant KvBeta, NADPH fluorescence decrease slope, 10 min; at 10 µM; stronger effect = lower value.
Assay [7] concerns the target Alpha-2C adrenergic receptor (Homo sapiens) (UniProt P18825). Put plainly: compounds altering alpha2C-coupled GIRK flux – cell-based, HEK293 alpha2C/GIRK1/2, thallium flux, primary screen (AID 624;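 active = fluorescence slope after compound addition differing from the mean of all screened samples at 99.7% confidence, in either direction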;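 also: slope of fluorescence ratio to pre-addition baseline per second over 15 to 24 s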). The conditions noted are these: thallium flux BTC fluorescence, at 10 µM, actives lie on both sides.
Assay [8] is described as follows: inhibitors of larval lipid processing in zebrafish, primary screen, whole organism, PED6 fluorescence, gall bladder and intestine (AID 686;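 active = a full or partial loss of lipid-probe fluorescence in the fish gall bladder, intestine or both, judged by eye; inactive = no fluorescence loss, or compound toxic to the fish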;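 also: larvae 5 to 7 days old with five fish per well; signal comes from phospholipase A2 cleavage of quenched PED6 carried via bile; overnight exposure to compound and PED6 before scoring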). The conditions noted are these: Zebrafish larvae PED6 lipid processing, fluorescence scoring; screened at 20 µM (by protocol). In outline:
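System: live zebrafish larvae aged 5-7 days, whole organism; measure: graded gall bladder and intestinal fluorescence inhibition per well; incubation: overnight exposure; reagent: ingested quenched lipid PED6 at 100 nM; signal: By-eye fluorescence microscopy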

Assay [9] is described as follows: loss of swimming-algae plug formation – whole organism, Chlamydomonas reinhardtii, WT vs cilia-less mutant, absorbance, 96-well, primary screen (AID 463189;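 active = inhibition at or above 50% relative to wild type and mutant plate controls; inactive = inhibition below 50%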;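 also: 0% = wild type cc124 cells in DMSO and 100% = ciliumless bld1 mutant cells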). The conditions noted are these: Chlamydomonas reinhardtii gravitaxis, OD600 absorbance, 2 days; at 10 µM; stronger effect = higher value.
Where [10] appears, read: measured here: cell density z-score.
Where [11] appears, read: measured here: nuclear c-Myc green intensity z-score.
The mark [12] stands for this setting: measured here: nuclear pErk red intensity z-score, stronger effect = higher value.

Activity calls are given as the source filed them.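 The calls were made as follows, unless noted: active = compounds giving at least 50% inhibition in the cell-based MKP-3 phosphatase rescue imaging test; inactive = the rest.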

Chain of Dual specificity protein phosphatase 6 (Homo sapiens) (Q16828 whole entry, looked up): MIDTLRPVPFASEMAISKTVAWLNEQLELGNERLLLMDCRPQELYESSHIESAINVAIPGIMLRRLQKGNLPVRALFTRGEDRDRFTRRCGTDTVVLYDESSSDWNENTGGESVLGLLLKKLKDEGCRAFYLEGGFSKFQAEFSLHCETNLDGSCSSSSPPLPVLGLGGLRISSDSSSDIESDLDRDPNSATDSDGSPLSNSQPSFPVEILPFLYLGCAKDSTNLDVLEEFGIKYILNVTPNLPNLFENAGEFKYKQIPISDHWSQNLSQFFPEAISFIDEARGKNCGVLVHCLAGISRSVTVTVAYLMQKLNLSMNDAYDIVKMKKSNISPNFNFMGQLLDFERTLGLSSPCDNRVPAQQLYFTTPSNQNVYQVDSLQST
Chain of Alpha-2C adrenergic receptor (Homo sapiens) (P18825 whole entry, looked up): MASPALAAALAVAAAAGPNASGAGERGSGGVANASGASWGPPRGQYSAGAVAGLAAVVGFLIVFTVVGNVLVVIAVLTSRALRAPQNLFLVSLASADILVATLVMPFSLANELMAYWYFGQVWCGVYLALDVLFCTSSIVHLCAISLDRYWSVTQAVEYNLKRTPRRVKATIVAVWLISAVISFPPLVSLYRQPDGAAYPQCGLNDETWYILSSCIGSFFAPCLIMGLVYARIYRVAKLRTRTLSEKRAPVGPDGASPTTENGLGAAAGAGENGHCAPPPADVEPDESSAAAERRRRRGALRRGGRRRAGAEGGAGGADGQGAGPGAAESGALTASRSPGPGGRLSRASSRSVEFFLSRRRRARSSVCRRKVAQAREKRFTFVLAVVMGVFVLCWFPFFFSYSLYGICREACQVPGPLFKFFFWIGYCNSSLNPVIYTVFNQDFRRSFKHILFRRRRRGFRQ

By inhibition is commonly meant the drop in the measured response relative to a control, in per cent. Regarding `O=C(O)c1cc2n(n1)C(C(F)(F)F)CC(c1ccccc1)N2` (stereo unspecified), in assay [1], the cell count turned out to be 514. In addition, the inhibition in assay [1] is -9.8% (inactive); in assay [2] it was -120% (inactive); in assay [4], 3.66% (inactive); in assay [9], -2% (inactive). In assay [2], this compound came in with a nuclei count of 117%. The z-score in assay [3] (setting [10]) was -1.15; in assay [3] (setting [11]), -0.827; in [3] (setting [12]), 0.269. In addition, the fluorescence slope in assay [5] was -0.503 (inactive). The NADPH fluorescence slope in [6] was -0.000107 (inactive). The slope in assay [7] is 0.00535 (inactive). For the same compound, in assay [8], the call was inactive.

With `CCOCc1nc(N)[nH]c(=O)c1Cc1ccc(OC(C)C)cc1`, in [1], the cell count was 350. Further, the inhibition in [1] was -14.1% (inactive); in assay [2] it was -184% (inactive); in [4] it was 17% (inactive); in [9], 23.2% (inactive). Also, the nuclei count in assay [2] was found to be 133%. Moreover, the z-score in assay [3] (setting [10]) is 0.756; in assay [3] (setting [11]), -0.664; in assay [3] (setting [12]), -2.13. In addition, in assay [5], the fluorescence slope is -0.436 (inactive). Moreover, the NADPH fluorescence slope in assay [6] is -2e-05 (inactive). Besides, in assay [7], the slope was 0.00784 (inactive). The compound was called inactive in [8].

Regarding `C[C@@H]1C[C@H](Nc2ccccc2)c2ccccc2N1C(=O)c1cccnc1`, the cell count in assay [1] was 539. The inhibition in [1] is -1.7% (inactive); in assay [2], 3.9% (inactive); in assay [4], 25.7% (inactive); in assay [9], 0.503% (inactive). Besides, the nuclei count in assay [2] was 159%. For the same compound, the z-score in assay [3] (setting [10]) was 2.9; in assay [3] (setting [11]), -1.02; in [3] (setting [12]), 0.461. Also, in [5], the fluorescence slope was -0.265 (inactive). Also, the NADPH fluorescence slope in assay [6] was 6.9e-06 (inactive). Besides, the slope in assay [7] was 0.00503 (inactive). The compound was called inactive in assay [8].

For `CCOc1ccc(Br)cc1CC(=O)O`, in [1], the cell count amounted to 280. Further, the inhibition in assay [1] is -20.4% (inactive); in [2], -108% (inactive); in [4], 14% (inactive); in assay [9], -8.79% (inactive). Besides, the nuclei count in [2] stood at 90.5%. Also, the figures for the z-score in assay [3] (setting [10]), in [3] (setting [11]) and in assay [3] (setting [12]) were -0.00622, -0.788 and -0.945, respectively. In addition, the fluorescence slope in assay [5] was -0.486 (inactive). The NADPH fluorescence slope in [6] was -0.000116 (inactive). Besides, the slope in [7] is 0.00651 (inactive). In addition, the outcome in [8] was inactive.

On to `CCCOc1ccc(Cc2nn[nH]n2)cc1`, for which the cell count in [1] turned out to be 665. In addition, the inhibition in [1] is -9.9% (inactive); in assay [2], -18.7% (inactive); in assay [4] it was -3.95% (inactive); in [9], -6.39% (inactive). The same compound returned a nuclei count in [2] of 154%. Moreover, the z-score was -1.6 in assay [3] (setting [10]), 0.733 in assay [3] (setting [11]) and 2.09 in [3] (setting [12]). Further, the fluorescence slope in [5] was -0.396 (inactive). Further, the NADPH fluorescence slope in assay [6] was -5.5e-05 (inactive). The slope in [7] is 0.00599 (inactive). Also, the call in assay [8] was inactive.

Regarding `CCCOc1ccc(/C(O)=C2/C(=O)C(=O)N(CCCn3ccnc3)C2c2cccs2)cc1` (stereo unspecified), the cell count in assay [1] is 537. Also, the inhibition in assay [1] was -14.3% (inactive); in assay [2] it was -124% (inactive); in assay [4] it was -18.6% (inactive); in [9], 0.323% (inactive). Further, the nuclei count in assay [2] came to 150%. The z-score in [3] (setting [10]) is -0.681; in assay [3] (setting [11]), -0.103; in assay [3] (setting [12]) it was 0.12. Further, in assay [5], the fluorescence slope is -0.495 (inactive). Moreover, the NADPH fluorescence slope in [6] was -3.4e-05 (inactive). In addition, in assay [7], the slope was 0.00501 (inactive). In addition, the compound was called inactive in [8].

For `CC(=O)NC1(C(F)(F)F)C(=O)Nc2c1c(=O)n(C)c(=O)n2C` (stereo unspecified), the cell count in [1] worked out at 480. Also, the inhibition in [1] is -4.5% (inactive); in [2] it was -139% (inactive); in assay [4], 1.6e-07% (inactive); in assay [9] it was 2.3% (inactive). In [2], this compound came in with a nuclei count of 144%. Further, the results for the z-score in assay [3] (setting [10]), in [3] (setting [11]) and in assay [3] (setting [12]) were 0.582, -0.0109 and -0.0908, respectively. The fluorescence slope in assay [5] is -0.529 (inactive). The NADPH fluorescence slope in assay [6] was -4.1e-05 (inactive). For the same compound, in assay [7], the slope was 0.00477 (inactive). Also, the call in assay [8] was inactive.
